Measurements as given in article PMC10448495 (ACS Omega, 2023).

How the values were obtained:
Assay type in all cases: in vivo
mice = experiment: Carrageenan-induced paw edema model; settings: dose 10 mg/kg
Outline: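 Thirty BALB-c mice randomised into five groups of six. Paw volume by digital plethysmometer at 0, 1, 2, 3, 4 and 5 h; percent inhibition from paw-volume increase, control versus treated. ANOVA/Dunnett's.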

mice (BALB-c) [1] = experiment: Acetic acid-induced writhing assay; settings: 10 mg/kg i.p.
Outline: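 BALB-c mice of either sex (18–22 g), fasted 2 h, six per group. Writhes counted starting 5 min after acid; percent analgesic effect derived. Mean ± S.E.M., ANOVA with Dunnett's test versus negative control.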

mice (BALB-c) [2] = experiment: Hot plate assay; settings: dose 10 mg/kg

SMILES | paw volume (mice; 1 h) | paw volume (mice; 2 h) | paw volume (mice; 3 h) | paw volume (mice; 4 h) | paw volume (mice; 5 h) | no. of writhing (20 min) (mice (BALB-c) [1]) | latency of nociceptive response (mice (BALB-c) [2]; 0 min) [s] | latency of nociceptive response (mice (BALB-c) [2]; 30 min) [s] | latency of nociceptive response (mice (BALB-c) [2]; 60 min) [s] | latency of nociceptive response (mice (BALB-c) [2]; 90 min) [s] | latency of nociceptive response (mice (BALB-c) [2]; 120 min) [s]
O=C(O)Cc1ccccc1Nc1c(Cl)cccc1Cl [diclofenac–Na, diclofenac sodium] | 2.283 ± 0.201 | 2.142 ± 0.105 | 2.004 ± 0.224 | 2.010 ± 0.185 | 2.019 ± 0.022 | – | – | – | – | – | –
COc1ccc2c(c1)c(CC(=O)O)c(C)n2C(=O)c1ccc(Cl)cc1 [indomethacin] | 2.462 ± 0.032 | 2.207 ± 0.218 | 2.100 ± 0.122 | 2.128 ± 0.370 | 2.184 ± 0.632 | 17.04 ± 1.22 | – | – | – | – | –
COc1cccc(C2(O)CCCCC2CN(C)C)c1 (stereo not shown) [tramal, tramadol] | – | – | – | – | – | – | 10.32 ± 0.57 | 26.22 ± 1.07 | 25.45 ± 2.52 | 20.37 ± 0.88 | 20.07 ± 1.66
